Assay outcomes deposited in PubChem BioAssay by PCMD.
Rows were chosen to be rich in hits. Some 0.37% of all compounds tested hit in one or more screens of this group.
Yeast tox = Compounds toxic to wild-type S. cerevisiae growth. growth inhibition, % at 25 µM (by protocol). 0.3% of 30,000 active. A595 turbidity, 16 h. AID 685;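 active means mutant and wild-type yeast strains alike exhibit over 30% growth inhibition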
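Schedule: 16 h growth with compound, 30 °C. System: yeast, wild-type or eIF2Bepsilon-R284H mutant. Doses: one dose, 25 µM compound[…]. Buffer or medium: YPD. Signal: turbidity measured as absorbance at 595 nm. Read-out basis: growth inhibition (%) versus cell controls and blanks.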
FXIIa inh = blocks human coagulation factor XIIa activity | P00748 | purified human FXIIa, AMC substrate fluorescence, 2 h | inhibition, % at 10 µM | 0.2% of 33,000 active | AID 701; in the data active means inhibition above about 30%
FXIa inh = blocks human coagulation factor XIa activity; purified human FXIa, fluorogenic AMC substrate cleavage; inhibition, % at 10 µM; 0.3% of 33,000 active; AID 687;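 active means inhibition above 40% in the primary screen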
Of the large screens only hits and unclear results are named; the others gave an inactive call.

Cc1cc(C)nc(-n2c(C)nc3cc(Cl)ccc3c2=O)c1	none
Cc1ccc(-n2nc(C)cc2NC(=O)COc2cc(C)cc3oc(=O)c4c(c23)CCC4)cc1	none
O=c1cccc2n1CC1CC2CN(S(=O)(=O)c2ccccc2)C1 (stereo not given)	FXIa inh 42 (no result: Yeast tox)
O=C(Nc1ccc(F)cc1)N1CC2CC(C1)c1cccc(=O)n1C2 (stereo not given)	none (no result: Yeast tox)
O=C(COc1ccc(Cl)cc1Cl)N1CCN(C/C=C/c2ccccc2)CC1	Yeast tox 44
CN1CCN(C(=O)COc2ccc(S(=O)(=O)NCc3ccccc3)cc2Cl)CC1	none
